pIC50: −log10 of the molar value.
Assays:
Type in all cases: functional, cell-based
MDA-MB-231 = assay: Antiproliferative activity against human MDA-MB-231 cells incubated for 72 hrs by SRB assay; settings: MDA-MB-231, 72 h
[1] = Antiproliferative activity against human KBVIN cells incubated for 72 hrs by SRB assay
Summary of the method: (§1)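 Cells in RPMI-1640 with 2 mM L-glutamine, 25 mM HEPES, 10% FBS, streptomycin and penicillin. Seeded at 4,000−12,000 cells per well, then exposed to compound for 72 h. Fixed with 10% trichloroacetic acid, stained with 0.04% SRB, dye taken up in 10 mM Tris base, absorbance read at 515 nm. IC50 is 50% reduction versus untreated cells, from at least three independent experiments run in duplicate.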

KB = assay: Antiproliferative activity against human KB cells incubated for 72 hrs by SRB assay
A549 = assay: Antiproliferative activity against human A549 cells incubated for 72 hrs by SRB assay; settings: A549, 72 h
MCF7 = assay: Antiproliferative activity against human MCF7 cells incubated for 72 hrs by SRB assay; settings: MCF7, 72 h; summary of the method: as §1

Structure (SMILES) | pIC50 (MDA-MB-231) | pIC50 (KB) | pIC50 (A549) | pIC50 (MCF7) | pIC50 [1]
C=CC(=C)CC[C@]1(C)[C@H](C)C[C@H](OC(=O)/C=C\C=C/CCCCC)[C@@]23C(=C[C@@H](O)C[C@@H]12)[C@@H](OC(C)=O)O[C@H]3OC(C)=O | 5.29 | 5.31 | 5.32 | 5.28 | 5.32
C=CC(=C)CC[C@]1(C)[C@H](C)C[C@H](OC(=O)/C=C\C=C/CCCCC)[C@@]23C(=C[C@H](O)C[C@@H]12)[C@@H](OC(C)=O)O[C@H]3OC(C)=O | 5.32 | 5.32 | 5.34 | 5.32 | 5.31
C=CC(=C)CC[C@]1(C)[C@H](C)C[C@H](OC(=O)CCCCCCCCC)[C@@]23C(=CC(=O)C[C@@H]12)[C@@H](OC(C)=O)O[C@H]3OC(C)=O | < 5.00 | 5.23 | < 5.00 | 5.08 | 5.01
C=CC(=C)CC[C@]1(C)[C@H](C)C[C@H](OC(=O)CCCCCCCCC)[C@@]23C(=C[C@@H](O)C[C@@H]12)[C@@H](OC(C)=O)O[C@H]3OC(C)=O | 5.27 | 5.35 | 5.28 | 5.27 | 5.32

The remaining compounds from weak to strong by pIC50 (MDA-MB-231), led by results:

pIC50 (MDA-MB-231) | pIC50 (KB) | pIC50 (A549) | pIC50 (MCF7) | Structure (SMILES) | pIC50 [1]
5.28 | 5.30 | 5.33 | 5.30 | C=CC(=C)CC[C@]1(C)[C@H](C)C[C@H](OC(=O)CCCCCCCCC)[C@@]23C(=C[C@H](O)C[C@@H]12)[C@@H](OC(C)=O)O[C@H]3OC(C)=O | 5.31
5.29 | 5.30 | 5.33 | 5.31 | C=CC(=C)CC[C@]1(C)[C@H](C)C[C@H](OC(=O)CCCCCCC)[C@@]23C(=C[C@H](O)C[C@@H]12)[C@@H](OC(C)=O)O[C@H]3OC(C)=O | 5.31

— ChEMBL document CHEMBL4177540, “Corymbulosins D-H, 2-Hydroxy- and 2-Oxo-clerodane Diterpenes from the Bark of Laetia corymbulosa” (J Nat Prod, 2017)
